Reference: ChEMBL document CHEMBL3098071, “Synthesis and evaluation of novel azoles as potent antifungal agents” (2014)
≈ marks a conversion by molar mass, not a printed value.

Legend:
Assay type in all cases: functional
Nakaseomyces glabratus [1] = assay: Ratio of ketoconazole MIC80 to compound MIC80 for Candida glabrata
Nakaseomyces glabratus [2] = assay: Ratio of fluconazole MIC80 to compound MIC80 for Candida glabrata
Nakaseomyces glabratus [3] = assay: Ratio of itraconazole MIC80 to compound MIC80 for Candida glabrata
Nakaseomyces glabratus [4] = assay: Ratio of voriconazole MIC80 to compound MIC80 for Candida glabrata
Nannizzia gypsea = assay: Antimicrobial activity against Microsporum gypseum by broth microdilution method
Aspergillus fumigatus = assay: Antimicrobial activity against Aspergillus fumigatus by broth microdilution method
Trichophyton rubrum = assay: Antimicrobial activity against Trichophyton rubrum by broth microdilution method
Nakaseomyces glabratus [5] = assay: Antimicrobial activity against Candida glabrata by broth microdilution method
Cryptococcus neoformans = assay: Antimicrobial activity against Cryptococcus neoformans after 72 hrs by broth microdilution method
In short: (§1)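 Broth microdilution in 96-well plates following NCCLS methods. Compounds were dissolved in DMSO, serially diluted in growth medium, inoculated and incubated at 35°C. MIC read at 24 h for Candida albicans and at 72 h for Cryptococcus neoformans. MIC80 is the first well with about 80% less growth than the drug-free well. Values are means of three replicate tests.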

Candida parapsilosis = assay: Antimicrobial activity against Candida parapsilosis by broth microdilution method; conditions: Lodderomyces parapsilosis
Candida albicans [6] = assay: Antimicrobial activity against Candida albicans SC5314 after 24 hrs by broth microdilution method; conditions: SC5314, 24 h; in short: as §1
Candida albicans [7] = assay: Antimicrobial activity against Candida albicans Y0109 after 24 hrs by broth microdilution method; conditions: Y0109, 24 h; in short: as §1
Candida albicans [8] = assay: Ratio of voriconazole MIC80 to compound MIC80 for Candida albicans SC5314
Candida albicans [9] = assay: Ratio of itraconazole MIC80 to compound MIC80 for Candida albicans SC5314

OC(CN1CCN(CCCSc2nnc(-c3cccc(Br)c3)o2)CC1)(Cn1cncn1)c1ccc(F)cc1F (configuration not stated)
Ratio (Nakaseomyces glabratus [1]): 2051 | Ratio (Nakaseomyces glabratus [2]): 256 | Ratio (Nakaseomyces glabratus [3]): 32 | Ratio (Nakaseomyces glabratus [4]): 16 | MIC80 (Nannizzia gypsea): 1 µg/mL (≈ 1.61 µM) | MIC80 (Aspergillus fumigatus): > 64 µg/mL | MIC80 (Trichophyton rubrum): 0.25 µg/mL (≈ 0.403 µM) | MIC80 (Nakaseomyces glabratus [5]): 0.0039 µg/mL (≈ 0.00629 µM) | MIC80 (Cryptococcus neoformans): 0.25 µg/mL (≈ 0.403 µM) | MIC80 (Candida parapsilosis): 0.25 µg/mL (≈ 0.403 µM) | MIC80 (Candida albicans [6]): 0.0625 µg/mL (≈ 0.101 µM) | MIC80 (Candida albicans [7]): 0.0625 µg/mL (≈ 0.101 µM)

Cc1ccccc1-c1nnc(SCCCN2CCN(CC(O)(Cn3cncn3)c3ccc(F)cc3F)CC2)o1 (configuration not stated)
MIC80 (Nannizzia gypsea): 0.25 µg/mL (≈ 0.45 µM) | MIC80 (Aspergillus fumigatus): > 64 µg/mL | MIC80 (Trichophyton rubrum): 0.25 µg/mL (≈ 0.45 µM) | MIC80 (Nakaseomyces glabratus [5]): 0.125 µg/mL (≈ 0.225 µM) | MIC80 (Cryptococcus neoformans): 0.125 µg/mL (≈ 0.225 µM) | MIC80 (Candida parapsilosis): 0.125 µg/mL (≈ 0.225 µM) | MIC80 (Candida albicans [6]): 0.25 µg/mL (≈ 0.45 µM) | MIC80 (Candida albicans [7]): 0.25 µg/mL (≈ 0.45 µM)

OC(CN1CCN(CCCSc2nnc(-c3cccc(F)c3)o2)CC1)(Cn1cncn1)c1ccc(F)cc1F (configuration not stated)
Ratio (Candida albicans [8]): 16 | Ratio (Candida albicans [9]): 64 | MIC80 (Nannizzia gypsea): 1 µg/mL (≈ 1.79 µM) | MIC80 (Aspergillus fumigatus): > 64 µg/mL | MIC80 (Trichophyton rubrum): 0.0625 µg/mL (≈ 0.112 µM) | MIC80 (Nakaseomyces glabratus [5]): 0.0625 µg/mL (≈ 0.112 µM) | MIC80 (Cryptococcus neoformans): 0.0625 µg/mL (≈ 0.112 µM) | MIC80 (Candida parapsilosis): 0.25 µg/mL (≈ 0.447 µM) | MIC80 (Candida albicans [6]): 0.0039 µg/mL (≈ 0.00697 µM) | MIC80 (Candida albicans [7]): 0.0625 µg/mL (≈ 0.112 µM)

OC(CN1CCN(CCCSc2nnc(-c3cccc(Cl)c3)o2)CC1)(Cn1cncn1)c1ccc(F)cc1F (configuration not stated)
Ratio (Candida albicans [8]): 16 | Ratio (Candida albicans [9]): 64 | MIC80 (Nannizzia gypsea): 1 µg/mL (≈ 1.74 µM) | MIC80 (Aspergillus fumigatus): > 64 µg/mL | MIC80 (Trichophyton rubrum): 0.0625 µg/mL (≈ 0.108 µM) | MIC80 (Nakaseomyces glabratus [5]): 0.25 µg/mL (≈ 0.434 µM) | MIC80 (Cryptococcus neoformans): 0.0625 µg/mL (≈ 0.108 µM) | MIC80 (Candida parapsilosis): 0.25 µg/mL (≈ 0.434 µM) | MIC80 (Candida albicans [6]): 0.0039 µg/mL (≈ 0.00677 µM) | MIC80 (Candida albicans [7]): 0.0039 µg/mL (≈ 0.00677 µM)

OC(CN1CCN(CCCSc2nnc(-c3ccc(F)cc3)o2)CC1)(Cn1cncn1)c1ccc(F)cc1F (configuration not stated)
MIC80 (Nannizzia gypsea): 4 µg/mL (≈ 7.15 µM) | MIC80 (Aspergillus fumigatus): > 64 µg/mL | MIC80 (Trichophyton rubrum): 0.0625 µg/mL (≈ 0.112 µM) | MIC80 (Nakaseomyces glabratus [5]): 0.25 µg/mL (≈ 0.447 µM) | MIC80 (Cryptococcus neoformans): 0.25 µg/mL (≈ 0.447 µM) | MIC80 (Candida parapsilosis): 0.25 µg/mL (≈ 0.447 µM) | MIC80 (Candida albicans [6]): 0.0156 µg/mL (≈ 0.0279 µM) | MIC80 (Candida albicans [7]): 0.25 µg/mL (≈ 0.447 µM)

Cc1ccc(-c2nnc(SCCCN3CCN(CC(O)(Cn4cncn4)c4ccc(F)cc4F)CC3)o2)cc1 (configuration not stated)
MIC80 (Nannizzia gypsea): 1 µg/mL (≈ 1.8 µM) | MIC80 (Aspergillus fumigatus): > 64 µg/mL | MIC80 (Trichophyton rubrum): 1 µg/mL (≈ 1.8 µM) | MIC80 (Nakaseomyces glabratus [5]): 0.25 µg/mL (≈ 0.45 µM) | MIC80 (Cryptococcus neoformans): 1 µg/mL (≈ 1.8 µM) | MIC80 (Candida parapsilosis): 0.025 µg/mL (≈ 0.045 µM) | MIC80 (Candida albicans [6]): 0.25 µg/mL (≈ 0.45 µM) | MIC80 (Candida albicans [7]): 0.125 µg/mL (≈ 0.225 µM)

OC(CN1CCN(CCCSc2nnc(-c3ccccc3Br)o2)CC1)(Cn1cncn1)c1ccc(F)cc1F (configuration not stated)
MIC80 (Nannizzia gypsea): 0.25 µg/mL (≈ 0.403 µM) | MIC80 (Aspergillus fumigatus): > 64 µg/mL | MIC80 (Trichophyton rubrum): 0.25 µg/mL (≈ 0.403 µM) | MIC80 (Nakaseomyces glabratus [5]): 0.0625 µg/mL (≈ 0.101 µM) | MIC80 (Cryptococcus neoformans): 0.0625 µg/mL (≈ 0.101 µM) | MIC80 (Candida parapsilosis): 0.0625 µg/mL (≈ 0.101 µM) | MIC80 (Candida albicans [6]): 0.0156 µg/mL (≈ 0.0251 µM) | MIC80 (Candida albicans [7]): 0.0625 µg/mL (≈ 0.101 µM)

OC(CN1CCN(CCCSc2nnc(-c3ccc(Br)cc3)o2)CC1)(Cn1cncn1)c1ccc(F)cc1F (configuration not stated)
MIC80 (Nannizzia gypsea): 0.25 µg/mL (≈ 0.403 µM) | MIC80 (Aspergillus fumigatus): > 64 µg/mL | MIC80 (Trichophyton rubrum): 0.25 µg/mL (≈ 0.403 µM) | MIC80 (Nakaseomyces glabratus [5]): 0.0156 µg/mL (≈ 0.0251 µM) | MIC80 (Cryptococcus neoformans): 0.25 µg/mL (≈ 0.403 µM) | MIC80 (Candida parapsilosis): 0.0625 µg/mL (≈ 0.101 µM) | MIC80 (Candida albicans [6]): 0.0625 µg/mL (≈ 0.101 µM) | MIC80 (Candida albicans [7]): 0.0625 µg/mL (≈ 0.101 µM)

CCC(C)n1ncn(-c2ccc(N3CCN(c4ccc(OCC5COC(Cn6cncn6)(c6ccc(Cl)cc6Cl)O5)cc4)CC3)cc2)c1=O (configuration not stated) [ITRACONAZOLE]
MIC80 (Nannizzia gypsea): 1 µg/mL (≈ 1.42 µM) | MIC80 (Aspergillus fumigatus): 1 µg/mL (≈ 1.42 µM) | MIC80 (Trichophyton rubrum): 0.5 µg/mL (≈ 0.709 µM) | MIC80 (Nakaseomyces glabratus [5]): 0.125 µg/mL (≈ 0.177 µM) | MIC80 (Cryptococcus neoformans): 0.125 µg/mL (≈ 0.177 µM) | MIC80 (Candida parapsilosis): 0.125 µg/mL (≈ 0.177 µM) | MIC80 (Candida albicans [6]): 0.25 µg/mL (≈ 0.354 µM) | MIC80 (Candida albicans [7]): 0.25 µg/mL (≈ 0.354 µM)

COc1ccccc1-c1nnc(SCCCN2CCN(CC(O)(Cn3cncn3)c3ccc(F)cc3F)CC2)o1 (configuration not stated)
MIC80 (Nannizzia gypsea): 16 µg/mL (≈ 28 µM) | MIC80 (Aspergillus fumigatus): > 64 µg/mL | MIC80 (Trichophyton rubrum): 0.25 µg/mL (≈ 0.437 µM) | MIC80 (Nakaseomyces glabratus [5]): 1 µg/mL (≈ 1.75 µM) | MIC80 (Cryptococcus neoformans): 4 µg/mL (≈ 7 µM) | MIC80 (Candida parapsilosis): 16 µg/mL (≈ 28 µM) | MIC80 (Candida albicans [6]): 0.25 µg/mL (≈ 0.437 µM) | MIC80 (Candida albicans [7]): 0.125 µg/mL (≈ 0.219 µM)

N#Cc1cccc(-c2nnc(SCCCN3CCN(CC(O)(Cn4cncn4)c4ccc(F)cc4F)CC3)o2)c1 (configuration not stated)
MIC80 (Nannizzia gypsea): 1 µg/mL (≈ 1.76 µM) | MIC80 (Aspergillus fumigatus): > 64 µg/mL | MIC80 (Trichophyton rubrum): 0.25 µg/mL (≈ 0.441 µM) | MIC80 (Nakaseomyces glabratus [5]): 0.25 µg/mL (≈ 0.441 µM) | MIC80 (Cryptococcus neoformans): 0.25 µg/mL (≈ 0.441 µM) | MIC80 (Candida parapsilosis): 0.25 µg/mL (≈ 0.441 µM) | MIC80 (Candida albicans [6]): 0.125 µg/mL (≈ 0.221 µM) | MIC80 (Candida albicans [7]): 0.125 µg/mL (≈ 0.221 µM)

CC(=O)N1CCN(c2ccc(OCC3COC(Cn4ccnc4)(c4ccc(Cl)cc4Cl)O3)cc2)CC1 (configuration not stated) [KETOCONAZOLE]
MIC80 (Nannizzia gypsea): 2 µg/mL (≈ 3.76 µM) | MIC80 (Aspergillus fumigatus): 2 µg/mL (≈ 3.76 µM) | MIC80 (Trichophyton rubrum): 8 µg/mL (≈ 15.1 µM) | MIC80 (Nakaseomyces glabratus [5]): 8 µg/mL (≈ 15.1 µM) | MIC80 (Cryptococcus neoformans): 4 µg/mL (≈ 7.53 µM) | MIC80 (Candida parapsilosis): 8 µg/mL (≈ 15.1 µM) | MIC80 (Candida albicans [6]): 4 µg/mL (≈ 7.53 µM) | MIC80 (Candida albicans [7]): 8 µg/mL (≈ 15.1 µM)

OC(CN1CCN(CCCSc2nnc(-c3ccccc3F)o2)CC1)(Cn1cncn1)c1ccc(F)cc1F (configuration not stated)
MIC80 (Nannizzia gypsea): 1 µg/mL (≈ 1.79 µM) | MIC80 (Aspergillus fumigatus): > 64 µg/mL | MIC80 (Trichophyton rubrum): 0.0625 µg/mL (≈ 0.112 µM) | MIC80 (Nakaseomyces glabratus [5]): 0.0625 µg/mL (≈ 0.112 µM) | MIC80 (Cryptococcus neoformans): 0.0625 µg/mL (≈ 0.112 µM) | MIC80 (Candida parapsilosis): 0.25 µg/mL (≈ 0.447 µM) | MIC80 (Candida albicans [6]): 0.0625 µg/mL (≈ 0.112 µM) | MIC80 (Candida albicans [7]): 0.0156 µg/mL (≈ 0.0279 µM)
